Measurements taken from ChEMBL document CHEMBL4689842, “EUbOPEN Chemogenomics Library wave 1” (2021).

Test system: HEK-293T
Assay: Multiplex assay against HEK293T;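 on Population Tubulin-Different-Phenotype (%): share of the cells with healthy nuclei that show this phenotype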
Assay type: toxicity, cell-based
Conditions: human
How it was run: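 At seeding, live cells were stained with Hoechst33342, BioTracker Green Microtubule Cytoskeleton Dye, MitoTracker Red and Annexin V Alexa Fluor 680. After compound addition they were imaged on a CQ1 microscope at 37°C and 5% CO2, and CellPathfinder machine-learning gating sorted them into Hoechst high-intensity objects or normal cells, with normal cells further split into healthy, pyknosed or fragmented nuclei and pyknosed cells into mitotic or apoptotic. Tubulin, mitochondrial-mass and membrane-permeability phenotypes are given as per cents of cells with healthy nuclei.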

[1] = 12 h, 1 µM, compound concentration 1 uM, replicate 1
[2] = 12 h, 1 µM, compound concentration 1 uM, replicate 2
[3] = 12 h, 10 µM, compound concentration 10 uM, replicate 1
[4] = 12 h, 10 µM, compound concentration 10 uM, replicate 2
[5] = 24 h, 1 µM, compound concentration 1 uM, replicate 1
[6] = 24 h, 1 µM, compound concentration 1 uM, replicate 2
[7] = 24 h, 10 µM, compound concentration 10 uM, replicate 1
[8] = 24 h, 10 µM, compound concentration 10 uM, replicate 2

O=c1[nH]c2ccccc2n1C1CCN(Cc2ccc(-c3[nH]c4cc5ncnc5cc4nc3-c3ccccc3)cc2)CC1
Population Apoptotic (%) [1]: 16%
Population Fragmented Nuclei (%) [1]: 13%
Population Healthy Nuclei (%) [1]: 69%
Population Hoechst High Intensity Objects (%) [1]: 7%
Population Membrane Permeable-Phenotype (%) [1]: 7%
Population Mitochondria Different-Phenotype (%) [1]: 3%
Population Mitotic Cells (%) [1]: 83%
Population Normal (%) [1]: 92%
Population Pyknosed Nuclei (%) [1]: 16%
Population Tubulin-Different-Phenotype (%) [1]: 6%
Total Cell Count [1]: 646
Population Apoptotic (%) [2]: 10%
Population Fragmented Nuclei (%) [2]: 5%
Population Healthy Nuclei (%) [2]: 89%
Population Hoechst High Intensity Objects (%) [2]: 2%
Population Membrane Permeable-Phenotype (%) [2]: 5%
Population Mitochondria Different-Phenotype (%) [2]: 23%
Population Mitotic Cells (%) [2]: 90%
Population Normal (%) [2]: 97%
Population Pyknosed Nuclei (%) [2]: 5%
Population Tubulin-Different-Phenotype (%) [2]: 43%
Total Cell Count [2]: 1621
Population Apoptotic (%) [3]: 38%
Population Fragmented Nuclei (%) [3]: 10%
Population Healthy Nuclei (%) [3]: 50%
Population Hoechst High Intensity Objects (%) [3]: 20%
Population Membrane Permeable-Phenotype (%) [3]: 22%
Population Mitochondria Different-Phenotype (%) [3]: 40%
Population Mitotic Cells (%) [3]: 61%
Population Normal (%) [3]: 79%
Population Pyknosed Nuclei (%) [3]: 39%
Population Tubulin-Different-Phenotype (%) [3]: 91%
Total Cell Count [3]: 661
Population Apoptotic (%) [4]: 24%
Population Fragmented Nuclei (%) [4]: 2%
Population Healthy Nuclei (%) [4]: 71%
Population Hoechst High Intensity Objects (%) [4]: 13%
Population Membrane Permeable-Phenotype (%) [4]: 13%
Population Mitochondria Different-Phenotype (%) [4]: 51%
Population Mitotic Cells (%) [4]: 75%
Population Normal (%) [4]: 86%
Population Pyknosed Nuclei (%) [4]: 25%
Population Tubulin-Different-Phenotype (%) [4]: 86%
Total Cell Count [4]: 974
Population Apoptotic (%) [5]: 11%
Population Fragmented Nuclei (%) [5]: 14%
Population Hoechst High Intensity Objects (%) [5]: 6%
Population Membrane Permeable-Phenotype (%) [5]: 17%
Population Mitochondria Different-Phenotype (%) [5]: 3%
Population Mitotic Cells (%) [5]: 88%
Population Normal (%) [5]: 93%
Population Pyknosed Nuclei (%) [5]: 5%
Population Tubulin-Different-Phenotype (%) [5]: 14%
Total Cell Count [5]: 776
Population Apoptotic (%) [6]: 7%
Population Fragmented Nuclei (%) [6]: 17%
Population Healthy Nuclei (%) [6]: 79%
Population Hoechst High Intensity Objects (%) [6]: 4%
Population Membrane Permeable-Phenotype (%) [6]: 14%
Population Mitochondria Different-Phenotype (%) [6]: 6%
Population Mitotic Cells (%) [6]: 92%
Population Normal (%) [6]: 95%
Population Pyknosed Nuclei (%) [6]: 3%
Population Tubulin-Different-Phenotype (%) [6]: 52%
Total Cell Count [6]: 2517
Population Apoptotic (%) [7]: 54%
Population Fragmented Nuclei (%) [7]: 12%
Population Healthy Nuclei (%) [7]: 56%
Population Hoechst High Intensity Objects (%) [7]: 31%
Population Membrane Permeable-Phenotype (%) [7]: 9%
Population Mitochondria Different-Phenotype (%) [7]: 70%
Population Mitotic Cells (%) [7]: 45%
Population Normal (%) [7]: 68%
Population Pyknosed Nuclei (%) [7]: 31%
Population Tubulin-Different-Phenotype (%) [7]: 83%
Total Cell Count [7]: 612
Population Apoptotic (%) [8]: 28%
Population Fragmented Nuclei (%) [8]: 2%
Population Healthy Nuclei (%) [8]: 71%
Population Hoechst High Intensity Objects (%) [8]: 23%
Population Membrane Permeable-Phenotype (%) [8]: 6%
Population Mitochondria Different-Phenotype (%) [8]: 67%
Population Mitotic Cells (%) [8]: 71%
Population Normal (%) [8]: 76%
Population Pyknosed Nuclei (%) [8]: 26%
Population Tubulin-Different-Phenotype (%) [8]: 72%
Total Cell Count [8]: 883

C=CC(=O)Nc1cccc(Sc2nc(Nc3ccc(N4CCN(C)CC4)cc3)ncc2Cl)c1
Population Apoptotic (%) [1]: 33%
Population Fragmented Nuclei (%) [1]: 28%
Population Healthy Nuclei (%) [1]: 14%
Population Hoechst High Intensity Objects (%) [1]: 16%
Population Membrane Permeable-Phenotype (%) [1]: 22%
Population Mitochondria Different-Phenotype (%) [1]: 15%
Population Mitotic Cells (%) [1]: 66%
Population Normal (%) [1]: 83%
Population Pyknosed Nuclei (%) [1]: 57%
Population Tubulin-Different-Phenotype (%) [1]: 58%
Total Cell Count [1]: 748
Population Apoptotic (%) [2]: 20%
Population Fragmented Nuclei (%) [2]: 4%
Population Healthy Nuclei (%) [2]: 64%
Population Hoechst High Intensity Objects (%) [2]: 10%
Population Membrane Permeable-Phenotype (%) [2]: 7%
Population Mitochondria Different-Phenotype (%) [2]: 44%
Population Mitotic Cells (%) [2]: 79%
Population Normal (%) [2]: 89%
Population Pyknosed Nuclei (%) [2]: 30%
Population Tubulin-Different-Phenotype (%) [2]: 98%
Total Cell Count [2]: 1010
Population Apoptotic (%) [3]: 21%
Population Fragmented Nuclei (%) [3]: 26%
Population Healthy Nuclei (%) [3]: 38%
Population Hoechst High Intensity Objects (%) [3]: 21%
Population Membrane Permeable-Phenotype (%) [3]: 10%
Population Mitochondria Different-Phenotype (%) [3]: 13%
Population Mitotic Cells (%) [3]: 78%
Population Normal (%) [3]: 78%
Population Pyknosed Nuclei (%) [3]: 35%
Population Tubulin-Different-Phenotype (%) [3]: 14%
Total Cell Count [3]: 476
Population Apoptotic (%) [4]: 6%
Population Fragmented Nuclei (%) [4]: 7%
Population Healthy Nuclei (%) [4]: 84%
Population Hoechst High Intensity Objects (%) [4]: 3%
Population Membrane Permeable-Phenotype (%) [4]: 5%
Population Mitochondria Different-Phenotype (%) [4]: 16%
Population Mitotic Cells (%) [4]: 93%
Population Normal (%) [4]: 96%
Population Pyknosed Nuclei (%) [4]: 7%
Population Tubulin-Different-Phenotype (%) [4]: 25%
Total Cell Count [4]: 1448
Population Apoptotic (%) [5]: 55%
Population Fragmented Nuclei (%) [5]: 34%
Population Healthy Nuclei (%) [5]: 26%
Population Hoechst High Intensity Objects (%) [5]: 14%
Population Membrane Permeable-Phenotype (%) [5]: 18%
Population Mitochondria Different-Phenotype (%) [5]: 12%
Population Mitotic Cells (%) [5]: 44%
Population Normal (%) [5]: 85%
Population Pyknosed Nuclei (%) [5]: 39%
Population Tubulin-Different-Phenotype (%) [5]: 52%
Total Cell Count [5]: 683
Population Apoptotic (%) [6]: 28%
Population Fragmented Nuclei (%) [6]: 6%
Population Healthy Nuclei (%) [6]: 63%
Population Hoechst High Intensity Objects (%) [6]: 10%
Population Membrane Permeable-Phenotype (%) [6]: 6%
Population Mitochondria Different-Phenotype (%) [6]: 63%
Population Mitotic Cells (%) [6]: 71%
Population Normal (%) [6]: 89%
Population Pyknosed Nuclei (%) [6]: 29%
Population Tubulin-Different-Phenotype (%) [6]: 97%
Total Cell Count [6]: 914
Population Apoptotic (%) [7]: 26%
Population Fragmented Nuclei (%) [7]: 18%
Population Healthy Nuclei (%) [7]: 64%
Population Hoechst High Intensity Objects (%) [7]: 12%
Population Membrane Permeable-Phenotype (%) [7]: 10%
Population Mitochondria Different-Phenotype (%) [7]: 12%
Population Mitotic Cells (%) [7]: 73%
Population Normal (%) [7]: 87%
Population Pyknosed Nuclei (%) [7]: 17%
Population Tubulin-Different-Phenotype (%) [7]: 30%
Total Cell Count [7]: 470
Population Apoptotic (%) [8]: 4%
Population Fragmented Nuclei (%) [8]: 20%
Population Healthy Nuclei (%) [8]: 76%
Population Hoechst High Intensity Objects (%) [8]: 4%
Population Membrane Permeable-Phenotype (%) [8]: 7%
Population Mitochondria Different-Phenotype (%) [8]: 2%
Population Mitotic Cells (%) [8]: 95%
Population Normal (%) [8]: 95%
Population Pyknosed Nuclei (%) [8]: 3%
Population Tubulin-Different-Phenotype (%) [8]: 19%
Total Cell Count [8]: 2375
